The record followed here is ChEMBL document CHEMBL1126168, “Benzazepinone calcium channel blockers. 3. Synthesis and structure-activity studies of 3-alkylbenzazepinones” (J Med Chem, 1992).

A short description of test [1]: In vivo evaluation for the percentage decrease in blood pressure at 45 umol/kg administered through oral route in spontaneously hypertensive rats and observed for 0-6 h.
The next test is filed under the species Oryctolagus cuniculus. As to the kind of experiment: In vitro evaluation for the vasorelaxant effects in circumferential strips of potassium-depolarized rabbit aorta. (IC50 in rabbit aorta strips contracted with KCl). The class given is functional.
Test [2] is described as follows: In vivo evaluation for the percentage decrease in blood pressure at 135 umol/kg administered through oral route in spontaneously hypertensive rats and observed for 12-18 h. In kind it is functional, Rattus norvegicus. In a few lines:
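Spontaneously hypertensive rats, n = 5, dosed orally at 135 μmol/kg; blood pressure followed and reported as percent decrease over the 0-6, 6-12 and 12-18 h intervals after dosing.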

A short description of test [3]: In vivo evaluation for the percentage decrease in blood pressure at 45 umol/kg administered through oral route in spontaneously hypertensive rats and observed for 6-12 h.
Test [4] in a line: In vivo evaluation for the percentage decrease in blood pressure at 45 umol/kg administered through oral route in spontaneously hypertensive rats and observed for 12-18 h.
A short description of test [5]: (§1) In vitro inhibition [3H]diltiazem binding to calcium channels in isolated guinea pig skeletal muscle microsomal preparations. In kind it is microsomes, Cavia porcellus, Muscle tissue, Microsome.
The species named for a further test is Cavia porcellus. The test is described as §1. Conditions: Muscle tissue, Microsome, concentration not given here. The class given is microsomes.

Take `C=CC[C@H]1C(=O)N(CCN(C)C)c2cccc(C(F)(F)F)c2C[C@H]1c1ccc(OC)cc1.Cl` (relative stereo): the Decrease in test [1] turned out to be 33%; in test [2] it was 27%; in test [3], 32%. Also, in the test filed under Oryctolagus cuniculus, the IC50 (as a rule, the concentration that gives 50% inhibition) is 77 nM.
As for `COc1ccc([C@@H]2Cc3c(cccc3C(F)(F)F)N(CCN(C)C)C(=O)[C@H]2C)cc1.Cl`, the values for the Decrease in test [1], in test [2] and in test [3] were 12%, 8% and 9%, respectively.
Regarding `CC[C@H]1C(=O)N(CCN(C)C)c2cccc(Cl)c2C[C@H]1c1ccc(OC)cc1`, the Decrease in test [1] is given as 14%; in test [4], 7%; in test [3], 18%. In the test listed under Oryctolagus cuniculus, this compound had an IC50 of 80 nM.
In the case of `CC[C@H]1C(=O)N(CCN(C)C)c2ccc(Cl)cc2C[C@H]1c1ccc(OC)cc1`, the Decrease is 20% in test [1], 21% in test [2] and 22% in test [3]. In the test listed under Oryctolagus cuniculus, this compound gave an IC50 of 280 nM.
Consider `C=CC[C@H]1C(=O)N(CCN(C)C)c2ccc(C(F)(F)F)cc2C[C@H]1c1ccc(OC)cc1.Cl`, for which the Decrease came out at 23% in test [1], 30% in test [4] and 28% in test [3]. In the test filed under Oryctolagus cuniculus, this compound yielded an IC50 of 240 nM.
With `CC[C@H]1C(=O)N(CCN(C)C)c2cccc(C(F)(F)F)c2C[C@H]1c1ccc(OC)cc1.Cl`, the Decrease in test [1] worked out at 24%; in test [2], 15%; in test [3] it was 19%.
For the compound `COc1ccc([C@@H]2Sc3cc(Cl)ccc3N(CCN(C)C)C(=O)[C@@H]2OC(C)=O)cc1` [CLENTIAZEM], the Decrease was found to be 29% in test [1], 22% in test [4] and 16% in test [3]. Besides, 100 nM corresponded to half-maximal inhibition in the test filed under Oryctolagus cuniculus (IC50).
For `COc1ccc([C@@H]2Cc3cc(C(F)(F)F)ccc3N(CCN(C)C)C(=O)[C@@H]2C)cc1.Cl`, the Decrease in test [1] is 23%; in test [2], 25%; in test [3], 23%. Moreover, the IC50 in the test listed under Oryctolagus cuniculus was found to be 1230 nM.
Turning to `COc1ccc([C@@H]2Cc3c(cccc3C(F)(F)F)N(CCN(C)C)C(=O)[C@@H]2OC(C)=O)cc1`, the Decrease in test [1] turned out to be 17%; in test [4] it was 12%; in test [3], 12%.
As to `COc1ccc([C@@H]2Cc3c(cccc3C(F)(F)F)N(CCN(C)C)C(=O)[C@H]2C)cc1`, the Decrease in test [1] is 24%; in test [4], 17%; in test [3], 23%.
For the compound `CCC[C@H]1C(=O)N(CCN(C)C)c2ccccc2C[C@H]1c1ccc(OC)cc1.Cl`, the Decrease in test [1] is 10%; in test [2], 12%; in test [3] it was 11%. Besides, the dissociation constant Kd – broadly, the free concentration of one partner at which half of the binding sites on the other are occupied at equilibrium, for simple one-to-one binding – in test [5] turned out to be 250 nM.
On to `COc1ccc([C@@H]2Cc3c(cccc3C(F)(F)F)N(CCN(C)C)C(=O)[C@@H]2C)cc1`, for which, in the test listed under Cavia porcellus, the inhibition – broadly, the relative decrease from the control value, in per cent – is 90%. Also, the Decrease in test [1] was 28%; in test [2] it was 22%; in test [3], 22%. Moreover, in the test filed under Oryctolagus cuniculus, the IC50 was 80 nM.
With `CCC[C@H]1C(=O)N(CCN(C)C)c2ccc(C(F)(F)F)cc2C[C@H]1c1ccc(OC)cc1.Cl`, the Decrease was determined as 6% in test [1], 8% in test [2] and 5% in test [3]. In the test filed under Oryctolagus cuniculus, it took 1200 nM to reach half-maximal inhibition (IC50).
`C=CC[C@H]1C(=O)N(CCN(C)C)c2ccccc2C[C@H]1c1ccc(OC)cc1.Cl`: the Decrease in test [1] amounted to 25%; in test [2] it was 18%; in test [3], 23%.
As to `C=CCC1C(=O)N(CCN(C)C)c2cccc(C(F)(F)F)c2CC1c1ccc(OC)cc1.Cl` (centres undefined), the Decrease in test [1] came out at 24%; in test [4] it was 29%; in test [3] it was 27%. The compound further yielded an IC50 in the test filed under Oryctolagus cuniculus of 100 nM.
On to `COc1ccc([C@@H]2Cc3c(OC)cccc3N(CCN(C)C)C(=O)[C@@H]2C)cc1.Cl`, for which the Decrease stood at 7% in test [1], 8% in test [2] and 10% in test [3]. Besides, in test [5], the Kd turned out to be 400 nM.
For `COc1ccc([C@@H]2Cc3c(ccc(Br)c3OC)N(CCN(C)C)C(=O)[C@@H]2C)cc1.Cl`, the Decrease came out at 9% in test [1], 14% in test [2] and 12% in test [3]. In addition, in the test filed under Oryctolagus cuniculus, the IC50 was determined as 90 nM. Moreover, in test [5], the Kd stood at 120 nM.
Regarding `C=CC[C@H]1C(=O)N(CCN(C)C)c2ccc(Cl)cc2C[C@H]1c1ccc(OC)cc1`, the Decrease in test [1] was 23%; in test [2] it was 25%; in test [3], 23%. In the test listed under Oryctolagus cuniculus, this compound returned an IC50 of 160 nM. Moreover, the Kd in test [5] came to 5040 nM.
In the case of `COc1ccc([C@@H]2Cc3cc(Cl)ccc3N(CCN(C)C)C(=O)[C@@H]2C)cc1`, the figures for the Decrease in test [1], in test [2] and in test [3] were 12%, 11% and 13%, respectively. Further, in the test listed under Oryctolagus cuniculus, the IC50 amounted to 150 nM. Also, the Kd in test [5] came out at 670 nM.
`COc1ccc([C@@H]2Cc3c(ccc(SC)c3OC)N(CCN(C)C)C(=O)[C@@H]2C)cc1.Cl`: the Decrease in test [1] came out at 18%; in test [2], 14%; in test [3], 15%. This compound showed an IC50 in the test listed under Oryctolagus cuniculus of 70 nM.
As to `CCC[C@H]1C(=O)N(CCN(C)C)c2cccc(C(F)(F)F)c2C[C@H]1c1ccc(OC)cc1.Cl`, the figures for the Decrease in test [1], in test [4] and in test [3] were 14%, 24% and 19%, respectively.
As for `COc1ccc([C@@H]2Cc3ccccc3N(CCN(C)C)C(=O)[C@@H]2C)cc1.Cl`, the Decrease in test [1] is 6%; in test [2], 8%; in test [3] it was 4%. In the test filed under Oryctolagus cuniculus, this compound displayed an IC50 of 1100 nM.
As to `COc1ccc([C@@H]2Cc3c(cccc3C(F)(F)F)N(CCN(C)C)C(=O)[C@@H]2Cc2ccccc2)cc1`, the values for the Decrease in test [1], in test [2] and in test [3] were 14%, 6% and 8%, respectively.
